Furin inh: human furin inhibitors, primary screen, biochemical, fluorescence intensity; purified furin, fluorogenic substrate cleavage; inhibition, % at 20 µM or 30 µM; 0.061% of 220,000 active; AID 463115, 2010; in the data active = inhibition above about 25%
Target sequence (P09958 108-714 limits assumed): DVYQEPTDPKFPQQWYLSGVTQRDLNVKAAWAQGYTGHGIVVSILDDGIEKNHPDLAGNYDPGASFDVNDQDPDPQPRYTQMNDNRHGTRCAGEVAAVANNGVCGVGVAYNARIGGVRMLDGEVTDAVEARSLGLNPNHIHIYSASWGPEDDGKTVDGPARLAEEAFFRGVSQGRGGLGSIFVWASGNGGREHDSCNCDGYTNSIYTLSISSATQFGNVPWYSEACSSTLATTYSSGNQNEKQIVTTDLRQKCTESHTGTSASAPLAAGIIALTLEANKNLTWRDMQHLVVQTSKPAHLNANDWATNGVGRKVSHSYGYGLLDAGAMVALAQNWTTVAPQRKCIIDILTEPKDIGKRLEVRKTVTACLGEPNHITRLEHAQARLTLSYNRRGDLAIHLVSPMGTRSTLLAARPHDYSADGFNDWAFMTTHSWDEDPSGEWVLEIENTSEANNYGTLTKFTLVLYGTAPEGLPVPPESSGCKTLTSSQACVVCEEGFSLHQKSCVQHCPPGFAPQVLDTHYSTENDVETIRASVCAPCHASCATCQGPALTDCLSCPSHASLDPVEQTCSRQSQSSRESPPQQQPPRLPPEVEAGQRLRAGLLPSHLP
HSV augment: enhancers of HSV replication in host cells, fold increase, host cell viability. 0.005% of 220,000 active. maximum fold increase. HSV replication augmentation in cells; in the data active = maximum fold increase above about 1.5; tested in PC3 cells
L929 necroptosis: inhibitors of zVAD-triggered necroptosis, primary screen, L929 cells; L929 zVAD necroptosis rescue, ATP luminescence, 24 h; with zVAD 60 µM; 0.38% of 220,000 active; AID 1377, 2008; viability rescue, % at 10 µM;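 active = activation, scaled between plate controls, above about 75%, limit read from the data; inactive = activation under that limit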;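 also: 0% = zVAD with DMSO and 100% = DMSO alone without zVAD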
TNF necrop inh: inhibitors of TNF-alpha triggered necroptosis, primary screen, cell-based, Jurkat FADD-/-, single concentration | activation (protection from cell death), % at 10 µM | AID 463075, 2010 | 0.068% of 220,000 active | Jurkat FADD-/- TNF necroptosis rescue, ATP luminescence, 24 h; 0 = TNF only, 100 = no-TNF cells;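 active = activation, meaning protection from cell death, of at least 50% relative to plate controls; inactive = activation below 50%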;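 also: necroptosis triggered by 40 ng/mL TNF-alpha added together with compound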
Autophagy mod: autophagy modulators in MEF cells, primary screen, imaging, high-content, MEF GFP-LC3; MEF GFP-LC3 puncta imaging; test concentration mostly 10 µM; AID 463193, 2010; 0.98% of 190,000 active; calls only at 10 µM (by protocol);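 active = percentage of spot-positive cells more than 3 SD above its plate mean, without a fluorescence outlier flag or 80% toxicity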;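 also: spot-positive cell cutoff set from DMSO-treated cells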
Dynein transport: inhibitors of GR-EGFP nuclear translocation, primary screen, dynein cargo transport inhibitor project, imaging, high-content, 3617.4 mouse cells; test concentration mostly 20 µM; stimulated with dexamethasone, 1 µM; stronger effect = lower value; z-score, hits read low; 0.47% of 220,000 active;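 active = plate z-score of nuclear minus cytoplasmic receptor signal below a set negative limit, without overly bright fluorescence or cell loss, cut at about -3.5 in these data, passing the limit was not always enough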;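 also: z-score of nuclear minus cytoplasmic ring GR-EGFP intensity difference per well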
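Buffer or medium – tet-free medium with charcoal-stripped serum · Signal – automated 10x imaging of fixed Hoechst-stained cells · Also added – dexamethasone agonist, 1.0 µM final, for 30 min · Incubation – induction 48 h, compound 1 h, agonist 30 min · Read-out – GR-EGFP nuclear translocation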
* hit, by the source's call. Compounds with a hit are over-represented: about 1.8% of the library has one in this group of screens.

For COC(=O)c1ccc(-n2ccnc2)cc1 the results were Furin inh -26, L929 necroptosis 9, TNF necrop inh -1, Autophagy mod inactive and Dynein transport -0.41.
For O=C(CSCc1ccc([N+](=O)[O-])cc1)NC1CC2CCC1C2 (stereo not given) the results were Furin inh -12, HSV augment inactive, L929 necroptosis 5, TNF necrop inh 63*, Autophagy mod inactive and Dynein transport -0.16.
CNc1nc(N)nc(-c2cc(Cl)ccc2OC)n1 was read as Furin inh -35, HSV augment inactive, L929 necroptosis 1, TNF necrop inh 0, Autophagy mod inactive and Dynein transport -0.056.
Screening Cc1ccc(NC2=C(Cl)C(=O)c3ccccc3C2=O)cc1 returned Furin inh 8, HSV augment inactive, L929 necroptosis 0, TNF necrop inh -13, Autophagy mod inactive and Dynein transport 0.66.
`CCC(C)(C)c1ccc(OCCCC[n+]2ccc(C)cc2)c(C(C)(C)CC)c1` gave Furin inh -7, HSV augment inactive, L929 necroptosis 0, TNF necrop inh -14, Autophagy mod inactive and Dynein transport -3.6*.
Screening CC1=NN(c2cccc(C(=O)O)c2)C(=O)/C1=C\C=C\c1ccco1 returned Furin inh -10, L929 necroptosis -1, TNF necrop inh -6, Autophagy mod inactive and Dynein transport -4.6*.
For O=C(Nc1ccccc1)c1cccc(S(=O)(=O)Oc2ccc([N+](=O)[O-])cc2)c1 the results were Furin inh -18, HSV augment inactive, L929 necroptosis 2, TNF necrop inh 5, Autophagy mod inactive and Dynein transport 0.23.
Screening O=[N+]([O-])c1cccc(-c2cn3nc(-c4ccccc4)c(-c4ccccc4)nc3n2)c1 returned Furin inh -4, HSV augment inactive, L929 necroptosis 0, TNF necrop inh -1 and Dynein transport -0.58.
Screening CCCCN1C(=O)/C(=C(/C#N)C(=O)N2CCCC2)c2ccccc21 returned Furin inh -13, HSV augment inactive, L929 necroptosis 1, TNF necrop inh -3 and Dynein transport -0.73.
CC1C/C(=C\c2cccnc2)C(=O)/C(=C/c2cccnc2)C1 (stereo not given) was read as Furin inh 2, HSV augment inactive, L929 necroptosis 0, TNF necrop inh 36, Autophagy mod inactive and Dynein transport -6.4*.
Screening Cn1c(-c2c(N)n(-c3ccccc3)c3nc4ccccc4nc23)nc2ccccc21 returned Furin inh 0, HSV augment inactive, L929 necroptosis 1, TNF necrop inh 3, Autophagy mod active and Dynein transport -0.08.
Screening CCOC(=O)C1=C(Cc2ccc(C)cc2)C(=O)c2ccccc2C1=O returned Furin inh -20, HSV augment inconclusive, L929 necroptosis 0, TNF necrop inh -24, Autophagy mod inactive and Dynein transport -0.51.
`Cc1ccc(Nc2nnc(SCC(=O)Nc3cc(C(=O)O)ccc3C)s2)c(C)c1` gave Furin inh -12, HSV augment inactive, L929 necroptosis 1, TNF necrop inh 1 and Dynein transport 0.6.
For COc1ccc(C(=O)C2CCCN(Cc3c(C)[nH]c4ccccc34)C2)c(OC)c1 (stereo not given) the results were Furin inh -22, HSV augment inactive, L929 necroptosis 66, TNF necrop inh 0, Autophagy mod inactive and Dynein transport -0.24.
COC1=C(c2ccccc2)C(=O)c2ccccc2C1=O was read as Furin inh -10, HSV augment inactive, L929 necroptosis 8, TNF necrop inh -5, Autophagy mod inactive and Dynein transport -0.2.
Screening COc1ccc(-c2noc(CCC(=O)NCCCN3CCC(Cc4ccccc4)CC3)n2)cc1 returned Furin inh -21, HSV augment inactive, L929 necroptosis 2, TNF necrop inh -3, Autophagy mod active and Dynein transport 7.4.
Screening CC(=O)c1ccc(OCCCC(=O)n2nnc3ccccc32)cc1 returned Furin inh -6, HSV augment inactive, L929 necroptosis 0, TNF necrop inh -3, Autophagy mod active and Dynein transport 2.5.
Screening COc1ccc(N=C2CC(C)(C)CC(=O)/C2=C(/O)c2ccccc2)cc1 returned Furin inh -17, HSV augment inactive, L929 necroptosis 1, TNF necrop inh -1, Autophagy mod inactive and Dynein transport 0.28.
Screening CCCN(CCC)S(=O)(=O)c1ccc(C(=O)OCCN2C(=O)c3cccc4c(N5CCOCC5)ccc(c34)C2=O)cc1 returned Furin inh -21, HSV augment inconclusive, TNF necrop inh -11, Autophagy mod active and Dynein transport inactive.
`O=C(COc1cccc2cccnc12)N/N=C/c1ccccc1O` gave Furin inh -12, HSV augment inactive, L929 necroptosis 5, TNF necrop inh -6 and Dynein transport 1.6.
Screening CCOC(=O)C1CCN(CC(=O)Nc2cc(S(=O)(=O)N3CCOCC3)ccc2C)CC1 returned Furin inh -16, HSV augment inactive, L929 necroptosis 0, TNF necrop inh 0, Autophagy mod inactive and Dynein transport 1.7.
O=C(NCc1cccs1)C1CCCN(S(=O)(=O)c2cnc[nH]2)C1 (stereo not given) was read as Furin inh -10, HSV augment inactive, L929 necroptosis 1, TNF necrop inh 0, Autophagy mod active and Dynein transport -0.58.
Nc1cccc(C(=O)OCC(=O)Nc2cccc3c2C(=O)c2ccccc2C3=O)c1 was read as Furin inh -2, HSV augment inactive, L929 necroptosis 0, TNF necrop inh -2, Autophagy mod active and Dynein transport 0.065.
For COc1cc(C(c2c(C)[nH][nH]c2=O)c2c(C)[nH][nH]c2=O)cc(OC)c1OC the results were Furin inh 2, HSV augment inactive, L929 necroptosis -1, TNF necrop inh -1, Autophagy mod active and Dynein transport 1.7.
Screening Nc1cc(=O)[nH]c(SCC(=O)Nc2nc3ccc([N+](=O)[O-])cc3s2)n1 returned Furin inh -11, HSV augment inactive, L929 necroptosis 51, TNF necrop inh 0, Autophagy mod active and Dynein transport 0.53.
For CCCCCCCCCCCCCCCC[n+]1cccc(C(=O)N(CC)CC)c1 the results were Furin inh 1, HSV augment inactive, L929 necroptosis -1, TNF necrop inh -14, Autophagy mod inactive and Dynein transport -5.1*.

Compound activity from PubChem.
